The subject of one data set is THP-1. The data set can be described thus: Cytotoxicity against human THP-1 cells assessed as reduction in cell viability at <50 uM. Particulars: thp-1, 50 µM. Type of data set: toxicity, cell-based.
The test system of data set [1] is Quadruplex DNA. The data set can be described thus: Stabilization of fluorescently labelled G4-quadruplex Bom17 DNA (unknown origin) assessed as increase in thermal stability of DNA structure at 5 uM by FRET melting assay. Type of data set: nucleic-acid assay. The gist of the method:
(§1)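 0.2 μM FAM/TAMRA dual-labelled oligonucleotide, prefolded in 10 mM lithium cacodylate pH 7.4, 10 mM KCl, 90 mM LiCl (95 °C 10 min, then ≥1 h cold). Ligand added and sample heated from 10 to 95 °C; donor emission at 516 nm (excitation 492 nm) normalized. Tm taken at 0.5 normalized emission; ΔTm is Tm with ligand minus Tm without ligand. Duplicate wells.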

Data set [2] has as its system Quadruplex DNA. The experiment in a line: Stabilization of fluorescently labelled G4-quadruplex c-KIT2 DNA (unknown origin) assessed as increase in thermal stability of DNA structure at 5 uM by FRET melting assay. Type of data set: nucleic-acid assay. The method, boiled down: as §1
Data set [3] deals with Quadruplex DNA. The experiment in a line: Binding affinity to c-Myc G4-quadruplex Pu22 DNA (unknown origin) at 0.7 equivalent by NMR titration analysis. Type of data set: nucleic-acid assay. Particulars: dose 0.7 equiv. The gist of the method: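 Pu22 folded at 100 μM in 10 mM potassium phosphate pH 7.4, 35 mM KCl (95 °C 10 min, cooled overnight). 10% D2O added, giving 90 μM DNA. Compound added stepwise in increasing equivalents. 1D 1H spectra with excitation sculpting, 256 scans, 298 K, 850 MHz.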

Data set [4] concerns Quadruplex DNA. The data set can be described thus: Stabilization of G4-quadruplex DNA in human HeLa cells assessed as increase in BG4-positive cell nuclei at 20 uM incubated for 24 hrs by immunofluorescence microscopy. Type of data set: functional, cell-based. The gist of the method:
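HeLa cells (60,000 on coverslips) treated 24 h. Cells fixed in 2% paraformaldehyde, permeabilized in 0.1% Triton X-100, blocked in 2% milk. Stained with BG4–FLAG (1/3000), rabbit anti-FLAG, then Alexa594 anti-rabbit, each 1 h at 37 °C; nuclei stained with DAPI. BG4 foci per nucleus counted, 90–166 cells per condition. Welch-corrected t tests on ln-transformed data; mean ± 2SD shown.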

Data set [5] deals with Quadruplex DNA. The experiment in a line: Stabilization of fluorescently labelled G4-quadruplex 21G DNA (unknown origin) assessed as increase in thermal stability of DNA structure at 5 uM by FRET melting assay. Type of data set: nucleic-acid assay. The method, boiled down:
as §1

Data set [6] can be described thus: Solubility of the compound at pH 7.4. Type of data set: physicochemical. Particulars: buffer.
Data set [7] deals with Quadruplex DNA. The data set can be described thus: Stabilization of fluorescently labelled G4-quadruplex Bcl2 DNA (unknown origin) assessed as increase in thermal stability of DNA structure at 5 uM by FRET melting assay. Type of data set: nucleic-acid assay. The method, boiled down: as §1
The test system of data set [8] is Quadruplex DNA. The experiment in a line: Binding affinity to c-Myc G4-quadruplex Pu22 DNA (unknown origin) assessed as change in entropy by isothermal titration calorimetry. Type of data set: nucleic-acid assay. The method, boiled down: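 Reverse titration: cell holds 20 μM ligand, syringe 120 μM prefolded G4 DNA, 20 injections in 10 mM potassium phosphate, 100 mM KCl, pH 7.4, at 19 °C. First injection 0.5 μL, then 2 μL, 120 s spacing, 1000 rpm, high-feedback mode. Data fitted to one-site binding model.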
Background: In ITC the heat of successive injections is recorded.

Data set [9] is described as follows: Stabilization of double stranded PEPu24T mut DNA (unknown origin) assessed as inhibition of Taq DNA polymerase activity by measuring reduction in full length DNA product at 6 uM pretreated for 10 mins followed by incubation with dNTPs for 15 mins by PAGE analysis. Particulars: time 25.0 min. The method, boiled down:
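Non-G4 control template: TET-labelled 25 nt primer (1 μM final) annealed to mutated PEPu24T mut (1.25 μM final) in 100 mM KCl. 40 nM template, Taq buffer pH 8.8, 25 mM MgCl2, 0.05 U Taq. Compound on ice 10 min, then 100 μM dNTPs at 37 °C 15 min. Denaturing PAGE; full-length product as % of no-compound sample.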

Data set [10] concerns Quadruplex DNA. The experiment in a line: Stabilization of fluorescently labelled G4-quadruplex Tba DNA (unknown origin) assessed as increase in thermal stability of DNA structure at 5 uM by FRET melting assay. Type of data set: nucleic-acid assay. The gist of the method:
as §1

Data set [11] relates to Quadruplex DNA. The data set can be described thus: Stabilization of G4-quadruplex PEPu24T DNA (unknown origin) assessed as inhibition of Taq DNA polymerase activity by measuring reduction in full length DNA product at 1.2 uM pretreated for 10 mins followed by incubation with dNTPs for 15 mins by PAGE analysis. Type of data set: nucleic-acid assay. The settings on record: time 25.0 min. The method, boiled down:
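Template made by annealing TET-labelled 25 nt primer (1 μM final) to PEPu24T (1.25 μM final) in 100 mM KCl. Reaction: 40 nM template, Taq buffer pH 8.8 with 50 mM KCl, 25 mM MgCl2, 0.05 U Taq. Compound preincubated on ice 10 min; dNTPs (100 μM) added, 37 °C 15 min. Denaturing 12% urea/formamide PAGE; full-length product expressed as % of no-compound sample; SD of ≥2 independent experiments.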

Data set [12] deals with Quadruplex DNA. The data set can be described thus: Stabilization of fluorescently labelled c-Myc G4-quadruplex Pu22 DNA (unknown origin) assessed as increase in thermal stability of DNA structure at 5 uM in presence of double stranded competitor DNA ds26 by FRET melting assay. Type of data set: nucleic-acid assay. The gist of the method: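 Competition melting: 0.2 μM labelled Pu22 in 10 mM lithium cacodylate pH 7.4, 2 mM KCl, 98 mM LiCl, with ligand plus 0–100 equivalents of ds26 duplex competitor. Heated 10–95 °C; FAM emission normalized. Tm taken at 0.5 normalized emission; ΔTm is Tm with ligand minus Tm without ligand. SD of at least six independent experiments.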

A further data set relates to dsDNA. The experiment in a line: Binding affinity to 5'-Cy5-labelled double stranded DNA ds26 (unknown origin) by microscale thermophoresis analysis. Type of data set: nucleic-acid assay. The gist of the method:
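Cy5-labelled DNA held at 25 nM, folded in 10 mM phosphate, 100 mM KCl, pH 7.4 (95 °C 5 min, cooled to room temperature). Ligand in 16 1:3 dilutions in 10 mM phosphate pH 7.4, 100 mM KCl, 0.05% Tween20. Capillary fluorescence read at 20% LED power; change in fluorescence versus ligand concentration fitted by nonlinear equation for binding constant.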
In general terms: In MST a laser heats a spot of the sample, and binding alters the fluorescence response.

Data set [13] relates to Quadruplex DNA. The experiment in a line: Stabilization of fluorescently labelled G4-quadruplex 25Ceb DNA (unknown origin) assessed as increase in thermal stability of DNA structure at 5 uM by FRET melting assay. Type of data set: nucleic-acid assay. The gist of the method: as §1

Values after ≈ are worked out from the molar mass of the structure shown. Active and inactive are the calls of the source. No cut-off for these calls is given here.

As a reminder, the solubility is the concentration that dissolves in the medium under given conditions. A word on the inhibition: it is the change of the read-out against control, counted positive when it falls. Consider `Cc1cc(C)c2nc(Nc3nc(C)cc(C)n3)nc(C)c2c1`, for which the Activity entry with THP-1 is given as “Non-Toxic”. The outcome in the data set on Quadruplex DNA [1], with Quadruplex DNA [2], in the data set on Quadruplex DNA [3], in the data set on Quadruplex DNA [4], with Quadruplex DNA [5] and in the data set on Quadruplex DNA [7] was Active. Besides, the result in the data set with Quadruplex DNA [12] and with Quadruplex DNA [13] was Active. The solubility in [6] came to 134 µM (≈ 39.3 µg/mL). In addition, the -TdeltaS with Quadruplex DNA [8] is 3.2 kcal/mol. The result (in [9]; in the data set on Quadruplex DNA [10]; in the data set with dsDNA) was inactive. The inhibition with Quadruplex DNA [11] was 50%.

The record behind these values is ChEMBL document CHEMBL5385911, “Exploring the Dispersion and Electrostatic Components in Arene-Arene Interactions between Ligands and G4 DNA to Develop G4-Ligands” (J Med Chem, 2024).
